Screening results: PubChem, several laboratories
The list is not random: actives were taken first. Their share in the collection is about 1.5%.
NSD2 inh – NSD2 (human) methyltransferase inhibition. O96028. NSD2 peptide methylation, AlphaScreen, 120 min. inhibition, % at 12.5 µM. actives 0.54% (n = 310,000)
DNMT1 block – inhibitors of human DNMT1; P26358; DNMT1 molecular beacon, Hinp1I cleavage, fluorescence; inhibition (reported as % activation of signal), % at 10 µM; actives 0.83% (n = 360,000)
NS3 helicase inh – blocks Hepatitis C virus NS3 helicase unwinding; NS3 helicase DNA unwinding, Cy5 molecular beacon fluorescence; inhibition, % at 10.9 µM; actives 0.56% (n = 290,000);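 active means inhibition above the mean of all tested compounds plus 3 SD, set per campaign, cut at about 35% in these data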;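 further: 0% = DMSO wells and 100% = thioflavine S control wells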
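Measured by: Cy5 fluorescence, 0 and 60 min reads / Assay system: NS3 helicase fragment of HCV / Control set: low DMSO, high thioflavine S at 110 µM / Times: 1 h reaction at 25 °C, ATP-initiated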
Casp6 inh – caspase-6 (human) enzyme inhibition | P55212 | purified caspase-6, Z-VEID-R110 cleavage fluorescence | inhibition, % at 12.5 µM | actives 0.53% (n = 350,000) | AID 686996;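 active means mean inhibition across replicates at least about 35%, with every replicate also reaching that limit, limit read from the data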;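 further: 0% = median of neutral control wells and 100% = no fluorescence left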
DNMT1 interf DR – beacon fluorescence artifact, dose response counter-screen; shares compounds with DNMT1 block; IC50, µM; molecular beacon fluorescence, spectral interference counter-screen; 200 tested, under 10 active; call rule not given here
DNMT1 confirm – DNMT1 inhibition confirmation, single concentration. shares compounds with DNMT1 block. DNMT1 molecular beacon HinP1I cleavage, fluorescence. inhibition, % at 10 µM. actives 8% (n = 2,300). AID 602385;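 active means average inhibition of at least 30% in the single-concentration confirmation test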
Beacon interf – beacon fluorescence artifact counter-screen. shares compounds with DNMT1 block. DNMT1 molecular beacon spectral interference counterscreen, fluorescence 485/520. activation (fluorescence interference), % at 10 µM. actives 1% (n = 2,300);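 active means activation of at least 30% at 10 µM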;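 further: DNMT1 catalytic domain with a HinP1I cleavage step and a FAM/dabcyl DNA beacon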
* hit, by the source's call; / = not tested or not shown; + = active, no number. Unless noted, no stated cut-off is given here; in the data, active means inhibition above about 50%; inactive means the rest.

SMILES	NSD2 inh	DNMT1 block	NS3 helicase inh	Casp6 inh	DNMT1 confirm	Beacon interf	others
Clc1ccc(-c2ccc(-c3nn4c(-c5ccco5)nnc4s3)o2)cc1	1	78*	12	/	2	-1
CCOc1ccccc1-n1nnnc1SCC(=O)NC(=O)NCc1ccco1	6	60*	20	/	1	5
COCCSc1ccccc1C(=O)N1CCCC(C)C1 (stereo not drawn)	3	85*	-5	-3	0	3
Cc1cccc(Nc2nn3c(=O)c4ccccc4nc3s2)c1	0	94*	-16	/	13	3
CC1(C)CC(=O)C(C=NCC2CCN(C(=O)Cc3ccccc3)CC2)=C(O)C1	-3	76*	2	/	4	2
COc1cc2c(cc1NC(=O)Nc1ccc(F)cc1)oc1ccccc12	-2	83*	3	/	3	6
CCOC(=O)N1CCN(C2=C(NS(=O)(=O)c3ccc(NC(C)=O)cc3)C(=O)c3ccccc3C2=O)CC1	48	-6	3	19	/	/
C[C@@H]1CN([C@@H](C)CO)S(=O)(=O)c2ccc(C3=CCCC3)cc2O[C@H]1CN(C)C(=O)C1CCCCC1	/	/	/	12	/	/
COc1ccc(-n2nnnc2SCC(=O)c2ccc(O)c(O)c2)cc1	-1	10	5	/	/	/
CC1Sc2ccc(C(=O)N(CCc3ccccc3)Cc3ccccc3)cc2NC1=O (stereo not drawn)	-4	83*	/	0	1	7
C[C@@H]1CN([C@@H](C)CO)C(=O)Cc2cc(NC(=O)Nc3ccc(F)cc3)ccc2O[C@@H]1CN(C)CC1CCCCC1	/	/	/	0	/	/
CN(C)S(=O)(=O)N(CC(=O)N(Cc1ccccc1)Cc1ccccc1)c1ccccc1	-3	56*	-3	/	3	4
COc1ccc(NC(=O)N[C@H]2CC[C@H](CCNS(=O)(=O)c3ccccc3F)O[C@@H]2CO)cc1	/	/	/	-1	/	/
O=C(c1ccc(-n2cncn2)c([N+](=O)[O-])c1)N1CCN(S(=O)(=O)c2ccc(Br)cc2)CC1	2	-3	/	5	/	/
C[C@@H]1CN([C@H](C)CO)C(=O)c2cc(NC(=O)Nc3ccc4c(c3)OCO4)ccc2O[C@@H](C)CCCCO[C@H]1CN(C)Cc1ccc(C(F)(F)F)cc1	/	/	/	0	/	/
COc1ccc(OC)c2sc(NC(=O)c3ccc(Br)s3)nc12	/	57*	-5	0	2	-3
COc1cccc(-n2c(SCC(=O)N3CCc4ccccc43)nnc2-c2c[nH]c3ccccc23)c1	/	27	0	-3	/	/
CN(CC(=O)Nc1cccc(F)c1)C(=O)CN1c2cccc3cccc(c23)S1(=O)=O	-5	53*	/	9	1	1
O=S(=O)(Nc1c(S(=O)(=O)c2ccccc2)c2nc3ccccc3nc2n1C1CCCCC1)c1ccccc1	141*	67*	31	41*	46*	-7	DNMT1 interf DR=>99
Cc1nc(SCC(=O)O)c(C#N)c2c1CCCC2	17	58*	13	39*	2	3
CCOC(=O)c1c(NC(=O)N/N=C/c2ccccc2OCC)sc(C(C)=O)c1C	1	56*	3	0	4	2
COc1ccc(O)c(C(=O)c2cnn(C(=O)c3ccc(C)cc3)c2)c1	0	55*	/	-2	-1	-3
NC(=O)c1ccc(NC(=O)COC(=O)/C=C/c2ccc(Br)o2)cc1	0	90*	/	80*	2	0
C[C@H](CO)N1C[C@H](C)[C@H](CN(C)C(=O)Nc2ccccc2)Oc2cc(C#CC3(O)CCCC3)ccc2S1(=O)=O	/	/	/	-3	/	/
O=C(OCc1cc(=O)n2ccsc2n1)c1ccccc1NCCO	-1	59*	/	13	4	3
SMILES	NSD2 inh	DNMT1 block	NS3 helicase inh	Casp6 inh	DNMT1 confirm	Beacon interf	others
COc1ccc(-c2ccc3c(c2)[C@H]2[C@H](CCN2C(=O)Cc2cccnc2)[C@H](CO)N3C)cc1	/	/	/	-8	/	/
Cc1noc(C)c1S(=O)(=O)N(C)C[C@@H]1Oc2ccc(NC(=O)CCCN(C)C)cc2C(=O)N([C@@H](C)CO)C[C@@H]1C	/	/	/	-2	/	/
Cc1ccccc1CNc1ccc(C(CC(N)=O)NC(=O)c2ccc(Br)cc2)cc1[N+](=O)[O-] (stereo not drawn)	/	61*	/	-1	0	-1
Cc1ccc(NC(=S)Nc2cccc3cnccc23)cc1C	21	-17	0	3	/	/
CO[C@H]1CN(C)C(=O)c2ccc(NC(=O)NC(C)C)cc2OC[C@H](C)N(C(=O)NC(C)C)C[C@H]1C	/	/	/	-4	/	/
O=C(Cc1ccccn1)NCC[C@@H]1CC[C@@H](NC(=O)Nc2ccc(Cl)cc2)[C@H](CO)O1	/	/	/	1	/	/
C[C@H]1CN([C@@H](C)CO)C(=O)c2cc(NC(=O)CCCCCC(=O)Nc3ccccc3N)ccc2O[C@@H]1CN(C)S(=O)(=O)c1ccccc1	/	/	/	0	/	/
COc1ccc(O)c(/C=N/NC(=O)c2c(C)nnn2-c2nonc2N)c1	/	96*	-1	4	6	1
COc1cc(/C=N/NC(=O)c2nnn(-c3nonc3N)c2C)ccc1OCc1ccc(Cl)cc1	3	58*	/	-3	-1	-1
Cc1cc(C(=O)Nc2cccc3c2O[C@H](CN(C)S(=O)(=O)c2cn(C)cn2)[C@H](C)CN([C@H](C)CO)C3=O)n(C)n1	/	/	/	0	/	/
COc1cccc(/C=c2\sc3nc(-c4cccs4)nn3c2=O)c1OC	1	4	0	/	/	/
O=C(c1cc2cc(Cl)ccc2oc1=O)N1CCN(c2ccccn2)CC1	-6	89*	3	0	-2	2
COc1cccc(N2CCN(CC(=O)NC(=O)NCc3ccco3)CC2)c1	-1	50*	7	/	8	-1
Cc1ccc(S(=O)(=O)N(C)C[C@H]2Oc3c(NC(=O)Nc4ccc(F)cc4)cccc3C(=O)N([C@@H](C)CO)C[C@H]2C)cc1	/	/	/	0	/	/
O=C(O)c1cccc2c1C(=O)c1ccccc1-2	16	1	12	3	/	/
Cn1cnc(S(=O)(=O)N2C[C@@H](O)COC[C@@H]3O[C@H](CC(=O)N4CCN(c5ccccc5)CC4)CC[C@H]32)c1	/	/	/	1	/	/
Cc1c(NC(=O)CN2C(=O)C3C4C=CC(C4)C3C2=O)c(=O)n(-c2ccccc2)n1C (stereo not drawn)	-1	3	4	/	/	/
O=C(Nc1cc(F)ccc1F)N[C@@H]1CC[C@@H](CCn2cc(C3CC3)nn2)O[C@H]1CO	/	/	/	4	/	/
O=C(C[C@@H]1C=C[C@@H](NC(=O)c2ccccc2)[C@H](CO)O1)NCc1ccncn1	/	/	/	1	/	/
C[C@H](CO)N1C[C@H](C)[C@@H](CN(C)C(=O)C2CCCCC2)Oc2ncc(-c3ccncc3)cc2C1=O	/	/	/	-2	/	/
COc1ccc(N=Cc2oc3ccc4ccccc4c3c2O)cc1	-11	60*	0	1	4	2
CN1CCN(C(=O)C[C@@H]2C[C@H]3c4cc(NC(=O)NC5CCCC5)ccc4O[C@H]3[C@@H](CO)O2)CC1	/	/	/	-7	/	/
